ChEMBL document CHEMBL1145090, “In vitro analysis of stable, receptor-selective neurotensin[8-13] analogues” (J Med Chem, 2003)
Numbered stars: 1 amine (or outer) side, 2 acyl side, 3 side chain; on linkers, the order of the positions; unused ones are H or OH. Square brackets hold non-standard residues; d marks the D form. Peptide text beside a SMILES is read from it. X7 = CCNC(=N)NCCC[C@H](N)C(=O)/N=C(/N)NCCC[C@H](N[*:1])C(=O)[*:2]; X9 = NC1=NCCN1CCC[C@H](N[*:1])C(=O)[*:2]; Tle = CC(C)(C)[C@H](N)C(=O)O; hLys = NCCCCC[C@H](N)C(=O)O

Legend:
Sortilin = molecular target: T1, Sortilin (Homo sapiens, UniProt Q99523); assay: Evaluated for binding affinity by inhibiting binding of [125I]Tyr(3)-NT to human Neurotensin receptor 3
T1 sequence (Q99523 whole entry): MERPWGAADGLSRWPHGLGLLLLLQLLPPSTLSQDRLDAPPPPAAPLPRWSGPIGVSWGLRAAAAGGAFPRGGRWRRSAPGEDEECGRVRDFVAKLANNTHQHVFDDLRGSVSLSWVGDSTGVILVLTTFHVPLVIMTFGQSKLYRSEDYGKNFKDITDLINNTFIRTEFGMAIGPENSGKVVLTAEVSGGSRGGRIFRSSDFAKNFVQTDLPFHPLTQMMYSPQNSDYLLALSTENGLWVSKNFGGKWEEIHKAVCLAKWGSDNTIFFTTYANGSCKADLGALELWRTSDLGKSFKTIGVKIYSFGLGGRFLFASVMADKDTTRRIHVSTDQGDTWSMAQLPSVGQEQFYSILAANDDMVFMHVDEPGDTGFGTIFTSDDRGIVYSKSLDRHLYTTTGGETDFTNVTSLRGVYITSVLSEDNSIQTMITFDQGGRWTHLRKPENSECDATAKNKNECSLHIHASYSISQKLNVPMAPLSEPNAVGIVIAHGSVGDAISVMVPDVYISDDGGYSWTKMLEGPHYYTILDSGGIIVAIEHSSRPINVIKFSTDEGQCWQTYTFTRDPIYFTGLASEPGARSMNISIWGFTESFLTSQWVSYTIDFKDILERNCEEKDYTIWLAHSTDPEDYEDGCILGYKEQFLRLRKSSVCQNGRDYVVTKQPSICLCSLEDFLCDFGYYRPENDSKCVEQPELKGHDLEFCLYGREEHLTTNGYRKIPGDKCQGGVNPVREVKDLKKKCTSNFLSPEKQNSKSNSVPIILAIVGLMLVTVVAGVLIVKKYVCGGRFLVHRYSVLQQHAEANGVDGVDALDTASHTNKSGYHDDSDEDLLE
Outline: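 Whole cells (2 × 10^5) transiently expressing human NTR-3, ~60 h post-transfection. Equilibrated 10 min in Earle's Tris-HEPES pH 7.5 with 0.1% glucose and 0.1% BSA, then incubated 30 min at 37 °C with 0.4 nM 125I-Tyr(3)-NT, 0.8 mM 1,10-phenanthroline and increasing peptide. Washed, lysed in 0.1 N NaOH, gamma-counted. Nonspecific binding with 1 µM NT. IC50 taken.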

[1] = molecular target: Neurotensin receptor type 2 (Homo sapiens, UniProt O95665); assay: Evaluated for binding affinity by inhibiting binding of [125I]Tyr(3)-NT to human Neurotensin receptor 2
[2] = molecular target: Neurotensin receptor type 1 (Homo sapiens, UniProt P30989); assay: Evaluated for binding affinity by inhibiting binding of [125I]-Tyr(3)-NT to human Neurotensin receptor 1
[3] = Plasma half life in rat serum; assay type: ADME, organism-based

Sequence of Neurotensin receptor type 2 (O95665 whole entry): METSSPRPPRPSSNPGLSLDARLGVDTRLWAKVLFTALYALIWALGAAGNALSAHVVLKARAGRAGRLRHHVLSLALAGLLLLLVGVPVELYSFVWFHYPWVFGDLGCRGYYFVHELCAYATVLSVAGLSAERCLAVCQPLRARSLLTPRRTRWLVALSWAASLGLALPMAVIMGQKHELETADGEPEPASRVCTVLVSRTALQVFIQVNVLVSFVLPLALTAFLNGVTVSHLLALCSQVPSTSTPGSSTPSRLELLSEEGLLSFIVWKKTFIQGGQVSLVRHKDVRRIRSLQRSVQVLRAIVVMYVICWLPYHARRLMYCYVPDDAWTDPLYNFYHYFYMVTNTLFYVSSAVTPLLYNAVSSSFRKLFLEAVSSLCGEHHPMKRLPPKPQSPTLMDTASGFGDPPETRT
Sequence of Neurotensin receptor type 1 (P30989 whole entry): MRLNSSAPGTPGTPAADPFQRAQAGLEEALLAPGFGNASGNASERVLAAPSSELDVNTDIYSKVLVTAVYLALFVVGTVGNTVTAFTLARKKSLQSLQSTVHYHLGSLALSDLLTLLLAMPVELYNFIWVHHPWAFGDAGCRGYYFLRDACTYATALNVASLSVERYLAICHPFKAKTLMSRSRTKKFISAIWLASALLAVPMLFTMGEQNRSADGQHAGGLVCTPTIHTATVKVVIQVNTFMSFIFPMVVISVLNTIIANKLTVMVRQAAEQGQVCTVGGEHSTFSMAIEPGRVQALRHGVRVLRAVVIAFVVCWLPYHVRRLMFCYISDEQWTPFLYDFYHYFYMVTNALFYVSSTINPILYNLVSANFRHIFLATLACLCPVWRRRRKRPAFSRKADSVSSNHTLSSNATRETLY

SMILES | IC50 (Sortilin) | IC50 [1] | IC50 [2] | half-life [3]
CC[C@H](C)[C@H](NC(=O)[C@H](Cc1ccc(O)cc1)NC(=O)[C@@H]1CCCN1C(=O)[C@@H](N)CCC/N=C(/N)NC(=O)[C@@H](N)CCCN=C(N)N)C(=O)N[C@@H](CC(C)C)C(=O)O | 1740 nM | 0.9 nM | 0.4 nM | 2.9 h
CC[C@H](C)[C@H](NC(=O)[C@H](Cc1ccc(O)cc1)NC(=O)[C@@H]1CCCN1C(=O)[C@@H](N)CCC/N=C(/N)NC(=O)[C@@H](N)CCCCN(C)C)C(=O)N[C@@H](CC(C)C)C(=O)O | 1620 nM | 2.8 nM | 0.4 nM | 2.12 h
CCNC(=N)NCCC[C@H](N)C(=O)N[C@@H](CCCNC(=N)N)C(=O)N1CCC[C@H]1C(=O)N[C@@H](Cc1ccc(O)cc1)C(=O)N[C@H](C(=O)N[C@@H](CC(C)C)C(=O)O)[C@@H](C)CC |  |  |  | 0.525 h
CC[C@H](C)[C@H](NC(=O)[C@H](Cc1ccc(O)cc1)NC(=O)[C@@H]1CCCN1C(=O)[C@@H](N)CCCN=C(N)NC(=O)[C@@H](N)CCCN)C(=O)N[C@@H](CC(C)C)C(=O)O | 1400 nM | 3 nM | 0.59 nM | 2.23 h
CC[C@H](C)[C@H](NC(=O)[C@H](Cc1ccc(O)cc1)NC(=O)[C@@H]1CCCN1C(=O)[C@H](CCCNC(=N)N)NC(=O)[C@@H](N)CCCNC(=N)N)C(=O)N[C@@H](CC(C)C)C(=O)O |  |  |  | 0.0983 h
CC[C@H](C)[C@H](NC(=O)[C@H](Cc1ccc(O)cc1)NC(=O)[C@@H]1CCCN1C(=O)[C@H](CCCNC(=N)N)NC(=O)[C@@H](N)CCCN=C(N)NC)C(=O)N[C@@H](CC(C)C)C(=O)O |  |  |  | 0.237 h
CC(C)C[C@H](NC(=O)[C@@H](NC(=O)[C@H](Cc1c[nH]c2ccccc12)NC(=O)[C@@H]1CCCN1C(=O)[C@@H](N)CCCN=C(N)NC(=O)[C@@H](N)CCCCCN)C(C)(C)C)C(=O)O (H-R(hLys)PW[Tle]L-OH) | 53700 nM | 500 nM | 133 nM | > 24 h
CC(C)C[C@H](NC(=O)[C@@H](NC(=O)[C@H](Cc1ccc(O)cc1)NC(=O)[C@@H]1CCCN1C(=O)[C@@H](N)CCCN=C(N)NC(=O)[C@@H](N)CCCCCN)C(C)(C)C)C(=O)O (H-R(hLys)PY[Tle]L-OH) | 4000 nM | 11.1 nM |  | 
CC[C@H](C)[C@H](NC(=O)[C@H](Cc1ccc(O)cc1)NC(=O)[C@@H]1CCCN1C(=O)[C@H](CCCNC(=N)N)NC(=O)[C@@H](N)CCCN1CCN=C1N)C(=O)N[C@@H](CC(C)C)C(=O)O (H-[X9]RPYIL-OH) |  |  |  | 0.275 h
CC(C)C[C@H](NC(=O)[C@@H](NC(=O)[C@H](Cc1ccc(O)cc1)NC(=O)[C@@H]1CCCN1C(=O)[C@H](CCCNC(=N)N)NC(=O)[C@@H](N)CCCCCN)C(C)(C)C)C(=O)O (H-[hLys]RPY[Tle]L-OH) |  |  | 5.71 nM | > 24 h

Other lines, results leading:

IC50 (Sortilin) | IC50 [1] | IC50 [2] | half-life [3] | SMILES
550 nM | 3.1 nM | 0.51 nM | 1.72 h | CC[C@H](C)[C@H](NC(=O)[C@H](Cc1ccc(O)cc1)NC(=O)[C@@H]1CCCN1C(=O)[C@@H](N)CCCNC(=N)NC(=O)[C@@H](N)CCCCC[N+](C)(C)C)C(=O)N[C@@H](CC(C)C)C(=O)O
640 nM | 3.5 nM |  |  | CC[C@H](C)[C@H](NC(=O)[C@H](Cc1ccc(O)cc1)NC(=O)[C@@H]1CCCN1C(=O)[C@@H](N)CCCN=C(N)NC(=O)[C@@H](N)CCCNC)C(=O)N[C@@H](CC(C)C)C(=O)O
480 nM | 5.1 nM |  |  | CC[C@H](C)[C@H](NC(=O)[C@H](Cc1ccc(O)cc1)NC(=O)[C@@H]1CCCN1C(=O)[C@@H](N)CCC/N=C(/N)NC(=O)[C@@H](N)CCCN(C)C)C(=O)N[C@@H](CC(C)C)C(=O)O
400 nM | 6.9 nM | 0.52 nM | 3.52 h | CC[C@H](C)[C@H](NC(=O)[C@H](Cc1ccc(O)cc1)NC(=O)[C@@H]1CCCN1C(=O)[C@@H](N)CCC/N=C(/N)NC(=O)[C@@H](N)CCCCCNC)C(=O)N[C@@H](CC(C)C)C(=O)O
700 nM | 3.5 nM | 0.28 nM | 2.1 h | CC[C@H](C)[C@H](NC(=O)[C@H](Cc1ccc(O)cc1)NC(=O)[C@@H]1CCCN1C(=O)[C@@H](N)CCC/N=C(/N)NC(=O)[C@@H](N)CCCCCN(C)C)C(=O)N[C@@H](CC(C)C)C(=O)O
1150 nM | 1.8 nM | 0.34 nM | 2.13 h | CC[C@H](C)[C@H](NC(=O)[C@H](Cc1ccc(O)cc1)NC(=O)[C@@H]1CCCN1C(=O)[C@@H](N)CCC/N=C(/N)NC(=O)[C@@H](N)CCCCNC)C(=O)N[C@@H](CC(C)C)C(=O)O
1200 nM | 0.7 nM | 0.38 nM | 2.55 h | CC[C@H](C)[C@H](NC(=O)[C@H](Cc1ccc(O)cc1)NC(=O)[C@@H]1CCCN1C(=O)[C@@H](N)CCC/N=C(/N)NC(=O)[C@@H](N)CCCCCN)C(=O)N[C@@H](CC(C)C)C(=O)O
590 nM | 0.23 nM |  |  | CC[C@H](C)[C@H](NC(=O)[C@H](Cc1ccc(O)cc1)NC(=O)[C@@H]1CCCN1C(=O)[C@@H](N)CCC/N=C(/N)NC(=O)[C@@H](N)CCCN1CCN=C1N)C(=O)N[C@@H](CC(C)C)C(=O)O
512 nM | 2.1 nM | 0.3 nM | 2.27 h | CC[C@H](C)[C@H](NC(=O)[C@H](Cc1ccc(O)cc1)NC(=O)[C@@H]1CCCN1C(=O)[C@@H](N)CCCN=C(N)NC(=O)[C@@H](N)CCCCN)C(=O)N[C@@H](CC(C)C)C(=O)O
720 nM | 0.67 nM |  |  | CC[C@H](C)[C@H](NC(=O)[C@H](Cc1ccc(O)cc1)NC(=O)[C@@H]1CCCN1C(=O)[C@@H](N)CCCN=C(N)NC(=O)[C@@H](N)CCCN=C(N)NC)C(=O)N[C@@H](CC(C)C)C(=O)O
480 nM | 0.3 nM |  |  | CCNC(=N)NCCC[C@H](N)C(=O)/N=C(/N)NCCC[C@H](N)C(=O)N1CCC[C@H]1C(=O)N[C@@H](Cc1ccc(O)cc1)C(=O)N[C@H](C(=O)N[C@@H](CC(C)C)C(=O)O)[C@@H](C)CC (H-[X7]PYIL-OH)
